Active and inactive are the calls of the source. The calls are words filed in the database; no cut-off is given here.
What was measured:
[1] = Competitive inhibition of cyclooxygenase-mediated cyclooxygenation of arachidonic acid in sheep seminal vesicles by Dixon plot analysis; parameters: species or system Ovis aries
Procedure, shortened: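 Seminal vesicle cyclooxygenase was used with 0.5 uM hematin in 0.1 M Tris-Cl pH 8.5 containing 0.67 mM phenol. Activity was followed as O2 consumption by oxygen electrode in 3-mL chambers, with arachidonic acid as substrate. Ki was derived by Dixon graphical method from eight assays.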

[2] = organism: Ovis aries; assay: Irreversible inactivation of cyclooxygenase-mediated cyclooxygenation of arachidonic acid in sheep seminal vesicles up to 12 mins
Procedure, shortened: (§1)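 Cyclooxygenase O2-electrode assay was run with 0.5 uM hematin in Tris-Cl pH 8.5 with 0.67 mM phenol. Inhibitor was preincubated with enzyme for progressively longer periods, up to 12 min. Degree of inhibition was compared across preincubation times to test for irreversible inactivation.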

[3] = test system: Platelet; assay: Antiplatelet activity against human platelet rich plasma assessed as inhibition of ADP-induced platelet aggregation up to 5 mM incubated for 2 mins prior to ADP-challenge; assay type: functional
Procedure, shortened: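 PRP came from citrated venous blood of aspirin-free human volunteers (200g, 20 min, RT), at 4-6 x 10^8 platelets/mL, with PPP as blank. Compound sodium salts, 50 mM in 0.1 M Na2CO3, were added as 0.01-0.05 mL to 0.5 mL of stirred PRP at 37 °C, 2 min before ADP. Aggregation was induced by 0.01 mL of 1 mM ADP and followed 2-3 min by aggregometer.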

[4] = organism: Ovis aries; assay: Reversible inhibition of cyclooxygenase in sheep seminal vesicles; procedure, shortened: as §1
[5] = target: seed linoleate 13S-lipoxygenase-1 (Glycine max) (UniProt P08170); assay: Activity at soybean lipoxygenase assessed as oxygen consumption
[6] = organism: Homo sapiens; assay: Activity at prostaglandin synthetase in ADP-induced human platelet rich plasma assessed as malondialdehyde formation up to 5 mM by spectrophotometric analysis
Procedure, shortened: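 After ADP aggregation, PRP (compound salts added 2 min pre-ADP) was held a further 27 min at 37 °C unstirred. Samples were quenched in 20% trichloroacetic acid/0.6 M HCl and centrifuged. Supernatant was heated 15 min in boiling water with 0.12 M thiobarbiturate (Tris, pH 7.0), then read at A533. MDA = PRP minus PPP signal; recovery was 75-80%.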

[7] = organism: Ovis aries; assay: Activity at cyclooxygenase in sheep seminal vesicles assessed as oxygen consumption in presence of hematin
Procedure, shortened: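 Cyclooxygenase purified from seminal vesicles was supplemented with 0.5 uM hematin. Fatty acid came from a 9 mM heptane stock, dried under N2 just before use and resuspended in 0.1 M Tris-Cl pH 8.5 with 0.67 mM phenol. O2 uptake was read by oxygen electrode in 3-mL chambers. Arachidonic acid was run alongside as control substrate.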

Row | Ki [1] [µM] | Activity [2] | inhibition [4] | Activity [5] | Activity [6] | Structure (SMILES) | inhibition [3] | Activity [7]
1 | 2 | inactive | Active | Active | inactive | CCCCC/C(C)=C\C/C=C\C/C=C\CCCCCCC(=O)O | Active | inactive
2 |  |  |  |  |  | CCCCC/C=C\C/C=C\C/C=C\C/C=C\CCCC(=O)O |  | Active
3 |  |  |  |  | Active | CCCCC/C=C\C/C=C\C/C=C\CCCCCCC(=O)O | Active | 
